Assay type in all cases: cell-based
The target in assay [1] is T1, D(2) dopamine receptor (Homo sapiens, UniProt P14416). Description: Displacement of [3H] Spiperone from human D2S receptor expressed in CHO cells by competitive radioligand binding assay. (In general: In a radioligand displacement assay an active substance lowers the binding of a labelled ligand.)
In assay [2] the target is T2, D(4) dopamine receptor (Homo sapiens, UniProt P21917).
T2 sequence (P21917 whole entry): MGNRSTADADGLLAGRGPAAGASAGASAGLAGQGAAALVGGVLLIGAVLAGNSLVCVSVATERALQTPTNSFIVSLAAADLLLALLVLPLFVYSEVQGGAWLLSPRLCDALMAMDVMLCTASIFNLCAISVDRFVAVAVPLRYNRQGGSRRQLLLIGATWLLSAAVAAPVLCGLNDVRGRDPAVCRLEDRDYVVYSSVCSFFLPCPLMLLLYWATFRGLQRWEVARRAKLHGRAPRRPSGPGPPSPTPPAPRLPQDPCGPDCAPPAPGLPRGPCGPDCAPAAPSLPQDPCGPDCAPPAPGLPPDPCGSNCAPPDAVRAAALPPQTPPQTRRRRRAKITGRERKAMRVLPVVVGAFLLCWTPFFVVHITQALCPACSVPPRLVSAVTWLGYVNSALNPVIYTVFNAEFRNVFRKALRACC
The assay is described as follows: Displacement of [3H] Spiperone from human D4.4 receptor expressed in CHO cells by competitive radioligand binding assay.

In assay [3] the target is T1, D(2) dopamine receptor. The assay is described as follows: Displacement of [3H] Spiperone from human D2L receptor expressed in CHO cells by competitive radioligand binding assay.
For assay [4], the species on record is Homo sapiens. Description: Selectivity index, ratio of Ki for displacement of [3H] Spiperone from human D2L receptor expressed in CHO cells to Ki for displacement of [3H] Spiperone from human D4.4 receptor expressed in CHO cells. The method in brief:
(§1)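 Competition binding against [3H]spiperone on membranes of CHO cells stably expressing cloned human D2L, D2S, D3 or D4.4 receptors. Ki from monophasic curve fits; mean ± SEM of three to seven experiments, each in triplicate. Selectivity calculated as Ki(D2L, D2S or D3) divided by Ki(D4.4).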

Assay [5] is filed under the species Homo sapiens. Description: Selectivity index, ratio of Ki for displacement of [3H] Spiperone from human D3 receptor expressed in CHO cells to Ki for displacement of [3H] Spiperone from human D4.4 receptor expressed in CHO cells. An outline of the steps:
as §1

The species named for assay [6] is Homo sapiens. The assay is described as follows: Selectivity index, ratio of Ki for displacement of [3H] Spiperone from human D2S receptor expressed in CHO cells to Ki for displacement of [3H] Spiperone from human D4.4 receptor expressed in CHO cells. The method in brief:
as §1

Assay [7] concerns the target D(3) dopamine receptor (Homo sapiens, UniProt P35462). Description: Displacement of [3H] Spiperone from human D3 receptor expressed in CHO cells by competitive radioligand binding assay.

Each structure is given as a SMILES string.

T1 sequence (P14416 whole entry): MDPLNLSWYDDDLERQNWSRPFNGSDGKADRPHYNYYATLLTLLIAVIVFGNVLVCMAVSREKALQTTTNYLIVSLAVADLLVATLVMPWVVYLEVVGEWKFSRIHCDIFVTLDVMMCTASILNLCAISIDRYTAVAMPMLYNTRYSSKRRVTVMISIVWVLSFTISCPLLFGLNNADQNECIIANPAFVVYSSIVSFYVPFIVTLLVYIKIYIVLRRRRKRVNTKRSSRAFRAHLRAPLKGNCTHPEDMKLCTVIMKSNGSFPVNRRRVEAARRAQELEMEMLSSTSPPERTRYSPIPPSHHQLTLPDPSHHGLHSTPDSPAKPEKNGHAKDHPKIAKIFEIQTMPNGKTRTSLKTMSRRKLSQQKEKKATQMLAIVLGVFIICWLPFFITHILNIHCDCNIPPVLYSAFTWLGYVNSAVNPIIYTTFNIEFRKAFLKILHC
Sequence of D(3) dopamine receptor (P35462 whole entry): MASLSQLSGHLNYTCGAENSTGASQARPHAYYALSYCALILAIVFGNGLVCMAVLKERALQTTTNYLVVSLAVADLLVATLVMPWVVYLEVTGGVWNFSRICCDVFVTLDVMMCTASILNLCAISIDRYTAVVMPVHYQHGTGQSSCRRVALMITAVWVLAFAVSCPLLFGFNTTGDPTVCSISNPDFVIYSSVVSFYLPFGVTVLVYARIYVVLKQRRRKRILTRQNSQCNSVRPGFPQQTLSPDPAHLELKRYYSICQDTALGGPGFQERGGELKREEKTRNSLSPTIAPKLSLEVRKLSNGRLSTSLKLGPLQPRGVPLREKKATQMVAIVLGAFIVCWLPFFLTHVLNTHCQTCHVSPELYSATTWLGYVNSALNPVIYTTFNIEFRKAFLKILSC

Usually Ki stands for the dissociation constant of the complex between target and ligand, obtained from inhibition or displacement. With `COc1ccc(N(Cc2ccccc2)NC(=O)NCCCN2CCN(c3ccccc3OC)CC2)cc1`, the Ki in assay [1] was 19 nM; in assay [2], 1.7 nM; in assay [3], 45 nM; in assay [7], 120 nM. Further, the Ratio Ki in assay [4] is 26; in assay [5], 71; in assay [6], 11.

`O=C(NCCCN1CCN(c2ccc(Cl)cc2)CC1)NN(Cc1ccc(F)cc1)c1ccccc1`: the Ki was 380 nM in assay [1], 17 nM in assay [2], 500 nM in assay [3] and 850 nM in assay [7]. Moreover, the Ratio Ki in assay [4] stood at 29; in assay [5], 50; in assay [6], 22.

`O=C(NCCCN1CCN(c2ccc(Br)cc2)CC1)NN(Cc1ccccc1)c1ccccc1`: the figures for the Ki in assay [2] and in assay [7] were 14 nM and 1500 nM, respectively.

Regarding `COc1ccccc1N1CCN(CCCNC(=O)NN(Cc2ccc(C#N)cc2)c2ccc(F)cc2)CC1`, the Ki in assay [1] was 120 nM; in assay [2] it was 15 nM; in assay [3], 210 nM; in assay [7], 640 nM. For the same molecule, the Ratio Ki came to 14 in assay [4], 43 in assay [5] and 8 in assay [6].

Consider `COc1ccccc1N1CCN(CCCNC(=O)NN(Cc2ccccc2F)c2ccc(Br)cc2)CC1`, for which the Ki in assay [1] was found to be 22 nM; in assay [2], 3.3 nM; in assay [3], 45 nM; in assay [7] it was 92 nM. The figures for the Ratio Ki in assay [4], in assay [5] and in assay [6] were 14, 28 and 6.7, respectively.

On to `COc1ccccc1N1CCN(CCCNC(=O)NN(Cc2ccccc2F)c2ccc(Cl)cc2)CC1`, for which the Ki was 26 nM in assay [1], 2.6 nM in assay [2], 41 nM in assay [3] and 95 nM in assay [7]. For the same molecule, the Ratio Ki in assay [4] was 16; in assay [5] it was 36; in assay [6] it was 10.

For the molecule `COc1ccccc1N1CCN(CCCNC(=O)NN(Cc2cccc(F)c2)c2ccc(F)cc2)CC1`, the Ki was 46 nM in assay [1], 3.8 nM in assay [2], 73 nM in assay [3] and 88 nM in assay [7]. The Ratio Ki in assay [4] was found to be 19; in assay [5], 23; in assay [6], 12.

In the case of `O=C(NCCCN1CCN(c2ncccn2)CC1)NN(Cc1ccccc1)c1ccccc1`, the Ki in assay [1] amounted to 440 nM; in assay [2], 18 nM; in assay [3], 580 nM; in assay [7], 2000 nM. Also, the figures for the Ratio Ki in assay [4], in assay [5] and in assay [6] were 32, 110 and 24, respectively.

As for `O=C(NCCCN1CCN(c2ccc(Cl)cc2)CC1)NN(Cc1ccccc1)c1ccccc1`, the Ki in assay [1] stood at 410 nM; in assay [2] it was 9.7 nM; in assay [3], 640 nM; in assay [7], 1100 nM. Besides, the Ratio Ki in assay [4] stood at 66; in assay [5], 110; in assay [6] it was 42.

Turning to `COc1ccccc1N1CCN(CCCCNC(=O)/N=N/c2ccc(F)cc2)CC1`, the Ratio Ki in assay [4] stood at 0.4; in assay [5] it was 0.033; in assay [6] it was 0.36. This molecule gave a Ki in assay [7] of 3.1 nM.

`COc1ccccc1N1CCN(CCNC(=O)/N=N/c2ccc(F)cc2)CC1`: the Ki in assay [1] was 140 nM; in assay [2], 36 nM; in assay [3], 270 nM; in assay [7] it was 120 nM. Also, the Ratio Ki amounted to 7.5 in assay [4], 3.3 in assay [5] and 3.9 in assay [6].

As to `C=C(C)CN(NC(=O)NCCCN1CCN(c2ccccc2OC)CC1)c1ccc(OC)cc1`, the Ki was 300 nM in assay [1], 64 nM in assay [2], 210 nM in assay [3] and 860 nM in assay [7]. The results for the Ratio Ki in assay [4], in assay [5] and in assay [6] were 3.3, 13 and 4.7, respectively.

Take `COc1ccc(N(Cc2ccc(C#N)cc2)NC(=O)NCCCN2CCN(c3ccccc3OC)CC2)cc1`: the Ki was 110 nM in assay [1], 16 nM in assay [2], 250 nM in assay [3] and 220 nM in assay [7]. For the same molecule, the Ratio Ki stood at 16 in assay [4], 14 in assay [5] and 6.9 in assay [6].

On to `COc1cccc(CN(NC(=O)NCCCN2CCN(c3ccccc3OC)CC2)c2ccc(F)cc2)c1`, for which the Ki in assay [1] worked out at 62 nM; in assay [2], 5.9 nM; in assay [3] it was 110 nM; in assay [7] it was 150 nM. For the same molecule, the values for the Ratio Ki in assay [4], in assay [5] and in assay [6] were 19, 25 and 11, respectively.

For the molecule `COc1ccc(N(Cc2ccccc2F)NC(=O)NCCCN2CCN(c3ccccc3OC)CC2)cc1`, the Ki in assay [1] is 19 nM; in assay [2], 2.6 nM; in assay [3], 42 nM; in assay [7], 76 nM. Besides, the Ratio Ki in assay [4] was 16; in assay [5], 29; in assay [6], 7.3.

As to `O=C(NCCN1CCN(c2ccc(I)cc2)CC1)NN(Cc1ccccc1)c1ccccc1`, the Ki in assay [1] stood at 510 nM; in assay [2], 44 nM; in assay [3], 490 nM; in assay [7] it was 1800 nM. The Ratio Ki is 11 in assay [4], 38 in assay [5] and 12 in assay [6].

Take `COc1ccccc1N1CCN(CCCCNC(=O)NN(Cc2ccccc2)c2ccc(F)cc2)CC1`: the Ki in assay [1] was determined as 94 nM; in assay [2], 4.4 nM; in assay [3], 160 nM; in assay [7], 76 nM. Moreover, the Ratio Ki in assay [4] amounted to 36; in assay [5], 17; in assay [6] it was 21.

Consider `O=C(NCCCN1CCN(c2ccc(I)cc2)CC1)NN(Cc1ccccc1)c1ccccc1`, for which the Ki was found to be 670 nM in assay [1], 21 nM in assay [2], 690 nM in assay [3] and 1300 nM in assay [7]. The Ratio Ki was 33 in assay [4], 62 in assay [5] and 32 in assay [6].

Regarding `COc1ccccc1N1CCN(CCCNC(=O)NN(Cc2ccccc2)c2ccc(Cl)cc2)CC1`, the Ki in assay [1] came out at 23 nM; in assay [2] it was 2.9 nM; in assay [3], 32 nM; in assay [7], 130 nM. For the same molecule, the Ratio Ki was 11 in assay [4], 45 in assay [5] and 7.9 in assay [6].

With `COc1ccc(N(Cc2ccc(F)cc2)NC(=O)NCCCN2CCN(c3ccccc3OC)CC2)cc1`, the Ki in assay [1] came out at 110 nM; in assay [2], 2.9 nM; in assay [3] it was 160 nM; in assay [7], 400 nM. In addition, the Ratio Ki was 55 in assay [4], 140 in assay [5] and 38 in assay [6].

Take `COc1ccccc1N1CCN(CCCNC(=O)NN(Cc2ccccc2F)c2ccc(F)cc2)CC1`: the Ki in assay [1] was 47 nM; in assay [2], 3.6 nM; in assay [3], 92 nM; in assay [7] it was 160 nM. The Ratio Ki in assay [4] worked out at 26; in assay [5], 44; in assay [6], 13.

As to `Cc1cccc(C(=O)NCN2CCN(c3ccccc3C#N)CC2)c1` [PD-168,077], the Ki in assay [1] is 1100 nM; in assay [3], 2300 nM; in assay [7] it was 4700 nM.

On to `COc1ccc(N(Cc2cccc(F)c2)NC(=O)NCCCN2CCN(c3ccccc3OC)CC2)cc1`, for which the Ki in assay [1] came to 35 nM; in assay [2], 6.2 nM; in assay [3], 59 nM; in assay [7], 86 nM. Besides, the Ratio Ki was determined as 10 in assay [4], 14 in assay [5] and 5.6 in assay [6].

Take `COc1ccccc1N1CCN(CCCNC(=O)NN(Cc2ccccc2)c2ccc(Cl)cc2Cl)CC1`: the Ki was 24 nM in assay [1], 15 nM in assay [2], 35 nM in assay [3] and 61 nM in assay [7]. Further, the Ratio Ki in assay [4] worked out at 2.3; in assay [5], 4; in assay [6], 1.6.

With `O=C(NCCCN1CCN(c2ncccn2)CC1)NN(Cc1ccc(F)cc1)c1ccccc1`, the Ki stood at 310 nM in assay [1], 19 nM in assay [2], 430 nM in assay [3] and 1900 nM in assay [7]. Moreover, the Ratio Ki came to 23 in assay [4], 100 in assay [5] and 16 in assay [6].

As for `C=CCN(NC(=O)NCCCN1CCN(c2ccccc2OC)CC1)c1ccc(OC)cc1`, the Ki in assay [1] is 340 nM; in assay [2] it was 61 nM; in assay [3] it was 180 nM; in assay [7], 660 nM. Moreover, the Ratio Ki amounted to 3 in assay [4], 11 in assay [5] and 5.6 in assay [6].

The values above are taken from ChEMBL document CHEMBL4321823, “Benzyl Phenylsemicarbazides: A Chemistry-Driven Approach Leading to G Protein-Biased Dopamine D4 Receptor Agonists with High Subtype Selectivity” (J Med Chem, 2019).
